# Laboratory results from ChEMBL document CHEMBL5678799 (Biochem J, 2009).
# Activity calls are given as the source filed them. The rule behind the calls is not given here.
# Columns and labels:
# [1] = target: Serine/threonine-protein kinase BRSK2 (Homo sapiens) (UniProt Q8IWQ3); assay: (§1) Inhibition of recombinant human N-terminal His6-tagged BRSK2 (2 to 674 residues) expressed in baculovirus infected Sf21 cells assessed as remaining activity at 10 uM using KKLNRTLSFAEPG as substrate incubated for 30 mins in presence of [gamma-33P]ATP by filter binding method relative to control
# Outline: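 Assays ran 30 min at 21 °C, robotically and in the linear range. Remaining activity is given relative to incubations lacking compound, as the average of triplicate determinations ± S.D.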
# [2] = test system: RAC-alpha serine/threonine-protein kinase (Homo sapiens), P31749 [S473D]; assay: as §1, with “human” for “human N-terminal”, “AKT1 S473D mutant (118” for “BRSK2 (2”, “480” for “674”, “crosstide peptide” for “KKLNRTLSFAEPG”
# Outline: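 Radiometric panel assay run robotically at 21 °C for 30 min, linear in time and enzyme. […] Activity is expressed as percentage of the compound-omitted control, averaged from triplicates ± S.D.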
# [3] = target: Serine/threonine-protein kinase Chk1 (Homo sapiens) (UniProt O14757); assay: Inhibition of recombinant human N-terminal GST-tagged CHK1 (1 to 476 residues) expressed in baculovirus infected Sf21 cells assessed as remaining activity at 1 uM using CHKtide as substrate incubated for 30 mins in presence of [gamma-33P]ATP by filter binding method relative to control
# Outline: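 Robotic radiometric panel assay, 30 min at room temperature (21 °C), with 10 mM magnesium acetate. […] Compound at 1 or 10 µM. Residual activity expressed relative to compound-free control; triplicate average ± S.D.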
# [4] = target: Serine/threonine-protein kinase Nek2 (Homo sapiens) (UniProt P51955); assay: Inhibition of recombinant human N-terminal His6-tagged NEK2A (1 to 445 residues) expressed in baculovirus infected Sf21 cells assessed as remaining activity at 1 uM using RFRRSRRMI as substrate incubated for 30 mins in presence of [gamma-33P]ATP by filter binding method relative to control
# [5] = target: Serine/threonine-protein kinase Nek6 (Homo sapiens) (UniProt Q9HC98); assay: Inhibition of recombinant human His6-tagged NEK6 (8 to 313 residues) expressed in baculovirus infected Sf21 cells assessed as remaining activity at 1 uM using FLAKSFGSPNRAYKK as substrate incubated for 30 mins in presence of [gamma-33P]ATP by filter binding method relative to control
# Outline: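 Run robotically for 30 min at 21 °C under linear conditions. Compound at 1 or 10 µM. Percentage activity remaining versus control without compound, triplicate mean ± S.D.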
# [6] = test system: Ribosomal protein S6 kinase beta-1 (Homo sapiens), P23443 [T412E]; assay: Inhibition of recombinant human His6-tagged S6K1 T412E mutant (1 to 421 residues) expressed in baculovirus infected Sf21 cells assessed as remaining activity at 1 uM using KKRNRTLTV as substrate incubated for 30 mins in presence of [gamma-33P]ATP by filter binding method relative to control
# Outline: (§2)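 Incubations ran robotically for 30 min at room temperature (21 °C) under linear conditions. Results are percent activity remaining versus controls without compound, as the mean of triplicates ± S.D.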
# [7] = target: SRSF protein kinase 1 (Homo sapiens) (UniProt Q96SB4); assay: Inhibition of recombinant human N-terminal GST-tagged SRPK1 (2 to 654 residues) expressed in Escherichia coli assessed as remaining activity at 1 uM using RSRSRSRSRSRSRSR as substrate incubated for 30 mins in presence of [gamma-33P]ATP by filter binding assay relative to control
# Outline: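 Incubation was 30 min at room temperature (21 °C) under conditions linear with time and enzyme amount. Activity is reported as percent of control lacking compound, triplicate mean ± S.D.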
# [8] = target: Insulin-like growth factor 1 receptor (Homo sapiens) (UniProt P08069); assay: Inhibition of recombinant human N-terminal His6-tagged IGF1R (954 to 1367 residues) expressed in baculovirus infected Sf21 cells assessed as remaining activity at 10 uM using KKKSPGEYVNIEFG as substrate incubated for 30 mins in presence of [gamma-33P]ATP by filter binding method relative to control
# Outline: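 Radiometric kinase panel run robotically at room temperature (21 °C) for 30 min, linear in time and enzyme. […] Activity is expressed as percent of control without compound, from triplicate determinations ± S.D.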
# [9] = test system: Ribosomal protein S6 kinase beta-1 (Homo sapiens), P23443 [T412E]; assay: Inhibition of recombinant human His6-tagged S6K1 T412E mutant (1 to 421 residues) expressed in baculovirus infected Sf21 cells assessed as remaining activity at 10 uM using KKRNRTLTV as substrate incubated for 30 mins in presence of [gamma-33P]ATP by filter binding method relative to control; outline: as §2
# [10] = test system: Serine/threonine-protein kinase Sgk1 (Homo sapiens), O00141 [S422D]; assay: Inhibition of recombinant human His6-tagged SGK1 S422D mutant (60 to 431 residues) expressed in baculovirus infected Sf21 cells assessed as remaining activity at 10 uM using GRPRTSSFAEGKK as substrate incubated for 30 mins in presence of [gamma-33P]ATP by filter binding method relative to control; outline: as §2
# MEF [11] = assay: Inhibition of mTORC2 in serum starved MEF cells assessed as reduction IGF1-stimulated AKT phosphorylation at Thr308 residue at 100 to 1000 nM incubated for 20 mins by immunoblot analysis; type: cell-based; conditions: Mus musculus, dose 100-1000 nM
# Outline: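 Serum withdrawn 16 h. Inhibitor or vehicle given 30 min before stimulation with 50 ng/ml IGF-1 for 20 min. Lysed in Tris lysis buffer and immunoblotted for Akt Thr308 phosphorylation with ECL detection. Applies to HEK-293 and to wild-type, Rictor, Sin1 or mLST8 knockout MEFs. Three independent experiments.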
# [12] = target: Serine/threonine-protein kinase mTOR (Mus musculus) (UniProt Q9JLN9); assay: Inhibition of mTOR in MEF cells assessed as reduction in 4E-BP1 phosphorylation at T37/46 residues at 1 uM incubated for 30 mins by immunoblot analysis; type: cell-based
# Outline: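 Cells (MEFs, wild-type or knockout, or HeLa) kept in 10% serum, then exposed 30 min to inhibitor or vehicle at the stated level. Washed twice in ice-cold PBS and lysed in Tris lysis buffer with CHAPS, phosphatase and protease inhibitors. Lysates cleared at 18000 g and immunoblotted with phospho-specific antibodies and ECL detection. Blots are representative of three experiments.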
# MEF [13] = assay: Induction of cell cycle arrest in mLST8 knockout MEF cells assessed as accumulation at G1 phase at 3 uM incubated for 1 to 3 days by propidium iodide staining based flow cytometric analysis (reference value: 22.2 +/- 0.59%); type: toxicity; conditions: mouse, time 1-3 day
# mTORC2 (Homo sapiens) = mTORC2 (Homo sapiens) (UniProt P42345+Q6R327+Q9BVC4+Q9BPZ7); conditions: HEK293, dose 30-1000 nM, time 30.0 min
# Ribosomal protein S6 kinase beta-1 (Homo sapiens), P23443 [T412E], sequence (P23443 whole entry T412E, looked up, the tested form may be a part): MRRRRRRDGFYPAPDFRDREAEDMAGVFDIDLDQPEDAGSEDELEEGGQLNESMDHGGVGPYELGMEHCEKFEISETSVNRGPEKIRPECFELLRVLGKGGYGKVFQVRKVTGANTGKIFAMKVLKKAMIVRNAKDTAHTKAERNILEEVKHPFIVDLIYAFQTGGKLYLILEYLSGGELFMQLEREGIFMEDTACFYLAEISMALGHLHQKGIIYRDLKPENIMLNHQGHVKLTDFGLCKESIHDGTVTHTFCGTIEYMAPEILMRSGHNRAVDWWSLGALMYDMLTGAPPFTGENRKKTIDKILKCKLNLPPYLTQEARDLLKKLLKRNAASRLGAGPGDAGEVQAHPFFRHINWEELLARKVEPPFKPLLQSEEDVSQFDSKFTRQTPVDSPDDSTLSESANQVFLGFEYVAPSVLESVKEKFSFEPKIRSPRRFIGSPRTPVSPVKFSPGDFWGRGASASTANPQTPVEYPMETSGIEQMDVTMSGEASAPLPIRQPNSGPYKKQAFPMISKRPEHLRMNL
# Serine/threonine-protein kinase Sgk1 (Homo sapiens), O00141 [S422D], sequence (O00141 whole entry S422D, the tested form may be a part): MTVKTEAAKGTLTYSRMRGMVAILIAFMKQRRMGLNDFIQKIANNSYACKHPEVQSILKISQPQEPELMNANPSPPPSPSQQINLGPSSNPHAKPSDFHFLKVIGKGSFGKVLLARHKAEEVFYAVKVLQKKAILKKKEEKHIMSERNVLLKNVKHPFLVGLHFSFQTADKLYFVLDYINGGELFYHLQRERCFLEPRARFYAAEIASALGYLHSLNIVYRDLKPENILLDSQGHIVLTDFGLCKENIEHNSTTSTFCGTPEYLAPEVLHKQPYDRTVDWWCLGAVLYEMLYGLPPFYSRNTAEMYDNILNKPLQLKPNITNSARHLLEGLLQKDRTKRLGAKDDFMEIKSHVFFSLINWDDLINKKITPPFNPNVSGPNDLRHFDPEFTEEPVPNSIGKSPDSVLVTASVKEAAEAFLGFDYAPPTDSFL
# RAC-alpha serine/threonine-protein kinase (Homo sapiens), P31749 [S473D], sequence (P31749 whole entry S473D): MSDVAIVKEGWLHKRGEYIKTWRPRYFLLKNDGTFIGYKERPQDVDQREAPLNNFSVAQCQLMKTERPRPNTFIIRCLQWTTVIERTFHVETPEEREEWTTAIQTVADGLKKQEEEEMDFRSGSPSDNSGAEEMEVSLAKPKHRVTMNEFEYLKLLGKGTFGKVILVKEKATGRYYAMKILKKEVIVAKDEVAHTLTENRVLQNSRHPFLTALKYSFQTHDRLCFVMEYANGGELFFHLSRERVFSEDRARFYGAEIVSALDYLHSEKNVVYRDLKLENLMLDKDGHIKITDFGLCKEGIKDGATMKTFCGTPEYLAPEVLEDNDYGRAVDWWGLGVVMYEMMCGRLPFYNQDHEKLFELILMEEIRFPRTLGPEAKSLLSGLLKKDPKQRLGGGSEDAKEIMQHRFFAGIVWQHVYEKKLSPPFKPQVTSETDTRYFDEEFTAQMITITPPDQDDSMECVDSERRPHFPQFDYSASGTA
# Insulin-like growth factor 1 receptor (Homo sapiens), sequence (P08069 31-736 limits assumed): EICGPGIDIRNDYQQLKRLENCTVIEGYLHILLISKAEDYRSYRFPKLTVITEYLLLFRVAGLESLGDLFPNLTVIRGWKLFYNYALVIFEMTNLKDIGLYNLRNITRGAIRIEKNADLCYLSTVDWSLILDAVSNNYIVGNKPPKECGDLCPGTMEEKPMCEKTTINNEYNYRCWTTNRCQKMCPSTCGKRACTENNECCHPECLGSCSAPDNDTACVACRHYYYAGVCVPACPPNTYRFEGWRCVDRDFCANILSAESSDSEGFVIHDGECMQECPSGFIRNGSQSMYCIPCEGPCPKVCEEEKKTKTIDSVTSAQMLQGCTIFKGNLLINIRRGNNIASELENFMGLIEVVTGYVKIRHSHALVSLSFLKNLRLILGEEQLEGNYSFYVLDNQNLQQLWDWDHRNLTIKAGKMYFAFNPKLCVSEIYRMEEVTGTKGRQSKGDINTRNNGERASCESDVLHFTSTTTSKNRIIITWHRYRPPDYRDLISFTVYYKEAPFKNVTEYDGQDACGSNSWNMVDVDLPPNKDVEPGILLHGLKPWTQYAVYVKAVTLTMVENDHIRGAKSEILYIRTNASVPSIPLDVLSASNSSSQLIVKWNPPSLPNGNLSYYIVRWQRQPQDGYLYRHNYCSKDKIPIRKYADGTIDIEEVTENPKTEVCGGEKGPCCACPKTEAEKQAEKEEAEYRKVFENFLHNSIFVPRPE
# Insulin-like growth factor 1 receptor (Homo sapiens), sequence (P08069 741-1367 limits assumed): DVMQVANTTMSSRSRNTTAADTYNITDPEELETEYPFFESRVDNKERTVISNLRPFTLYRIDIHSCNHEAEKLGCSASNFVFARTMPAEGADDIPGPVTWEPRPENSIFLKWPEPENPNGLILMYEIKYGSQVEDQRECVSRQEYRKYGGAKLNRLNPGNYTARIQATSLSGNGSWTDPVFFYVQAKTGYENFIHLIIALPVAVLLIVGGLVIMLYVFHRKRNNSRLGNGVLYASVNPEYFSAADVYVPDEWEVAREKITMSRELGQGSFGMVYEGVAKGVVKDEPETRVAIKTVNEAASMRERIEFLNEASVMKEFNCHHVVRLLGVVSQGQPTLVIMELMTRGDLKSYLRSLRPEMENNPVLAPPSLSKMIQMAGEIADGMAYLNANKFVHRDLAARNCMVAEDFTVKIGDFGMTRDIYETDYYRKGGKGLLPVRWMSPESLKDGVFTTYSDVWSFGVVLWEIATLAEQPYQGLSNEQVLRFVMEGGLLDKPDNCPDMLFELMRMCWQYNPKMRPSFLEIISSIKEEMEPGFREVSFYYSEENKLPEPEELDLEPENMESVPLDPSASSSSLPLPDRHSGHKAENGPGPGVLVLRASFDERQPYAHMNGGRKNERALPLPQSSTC
# SRSF protein kinase 1 (Homo sapiens), sequence (Q96SB4 whole entry, the tested form may be a part): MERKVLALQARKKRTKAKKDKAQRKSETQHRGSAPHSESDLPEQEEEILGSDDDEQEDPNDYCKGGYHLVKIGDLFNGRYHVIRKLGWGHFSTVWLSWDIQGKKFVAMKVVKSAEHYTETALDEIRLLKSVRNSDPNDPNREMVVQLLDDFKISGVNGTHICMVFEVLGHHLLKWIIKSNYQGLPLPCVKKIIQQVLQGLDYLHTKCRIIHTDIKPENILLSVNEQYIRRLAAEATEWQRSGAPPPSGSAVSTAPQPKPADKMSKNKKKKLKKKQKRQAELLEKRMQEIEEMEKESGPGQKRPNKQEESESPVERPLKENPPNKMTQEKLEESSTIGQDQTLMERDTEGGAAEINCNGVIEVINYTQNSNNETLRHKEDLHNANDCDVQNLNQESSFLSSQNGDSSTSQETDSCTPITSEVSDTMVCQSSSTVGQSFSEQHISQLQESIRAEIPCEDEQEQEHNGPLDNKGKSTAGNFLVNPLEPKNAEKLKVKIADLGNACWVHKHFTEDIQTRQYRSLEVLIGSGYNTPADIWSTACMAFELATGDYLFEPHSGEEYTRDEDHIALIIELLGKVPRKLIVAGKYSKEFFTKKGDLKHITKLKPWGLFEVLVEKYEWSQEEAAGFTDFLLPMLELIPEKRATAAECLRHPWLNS
# Serine/threonine-protein kinase Chk1 (Homo sapiens), sequence (O14757 whole entry, the tested form may be a part): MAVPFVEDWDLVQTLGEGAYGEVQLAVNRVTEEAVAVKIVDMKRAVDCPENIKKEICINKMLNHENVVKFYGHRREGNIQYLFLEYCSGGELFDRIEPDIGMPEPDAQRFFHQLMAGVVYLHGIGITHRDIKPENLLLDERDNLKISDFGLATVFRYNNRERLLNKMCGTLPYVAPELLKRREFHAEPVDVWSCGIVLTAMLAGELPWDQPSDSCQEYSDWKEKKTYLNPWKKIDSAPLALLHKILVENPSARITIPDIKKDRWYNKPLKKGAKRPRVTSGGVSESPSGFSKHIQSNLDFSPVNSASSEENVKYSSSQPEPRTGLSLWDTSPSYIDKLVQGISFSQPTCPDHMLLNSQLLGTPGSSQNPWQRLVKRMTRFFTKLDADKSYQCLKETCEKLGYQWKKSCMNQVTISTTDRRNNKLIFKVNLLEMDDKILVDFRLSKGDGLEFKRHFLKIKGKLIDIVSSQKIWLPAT
# Serine/threonine-protein kinase BRSK2 (Homo sapiens), sequence (Q8IWQ3 whole entry, the tested form may be a part): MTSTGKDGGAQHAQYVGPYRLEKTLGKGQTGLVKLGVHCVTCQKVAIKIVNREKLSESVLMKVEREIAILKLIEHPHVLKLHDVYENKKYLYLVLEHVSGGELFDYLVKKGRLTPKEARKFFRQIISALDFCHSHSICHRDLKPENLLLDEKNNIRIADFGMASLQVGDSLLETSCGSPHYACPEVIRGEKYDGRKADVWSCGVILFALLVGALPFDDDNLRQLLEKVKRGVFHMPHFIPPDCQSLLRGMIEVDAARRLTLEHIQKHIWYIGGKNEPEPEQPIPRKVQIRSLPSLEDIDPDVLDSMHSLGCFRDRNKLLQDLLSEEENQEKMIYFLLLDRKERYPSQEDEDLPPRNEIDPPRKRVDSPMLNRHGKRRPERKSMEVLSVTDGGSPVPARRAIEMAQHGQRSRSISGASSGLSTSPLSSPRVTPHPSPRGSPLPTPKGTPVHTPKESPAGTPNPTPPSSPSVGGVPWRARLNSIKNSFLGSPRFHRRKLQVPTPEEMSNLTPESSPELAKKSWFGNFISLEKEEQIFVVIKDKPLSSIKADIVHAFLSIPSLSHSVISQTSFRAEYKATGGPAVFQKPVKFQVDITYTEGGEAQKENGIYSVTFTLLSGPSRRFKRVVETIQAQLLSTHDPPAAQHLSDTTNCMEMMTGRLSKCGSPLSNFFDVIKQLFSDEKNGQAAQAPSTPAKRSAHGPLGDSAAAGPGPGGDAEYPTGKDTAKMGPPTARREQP
# Serine/threonine-protein kinase Nek6 (Homo sapiens), sequence (Q9HC98 whole entry, the tested form may be a part): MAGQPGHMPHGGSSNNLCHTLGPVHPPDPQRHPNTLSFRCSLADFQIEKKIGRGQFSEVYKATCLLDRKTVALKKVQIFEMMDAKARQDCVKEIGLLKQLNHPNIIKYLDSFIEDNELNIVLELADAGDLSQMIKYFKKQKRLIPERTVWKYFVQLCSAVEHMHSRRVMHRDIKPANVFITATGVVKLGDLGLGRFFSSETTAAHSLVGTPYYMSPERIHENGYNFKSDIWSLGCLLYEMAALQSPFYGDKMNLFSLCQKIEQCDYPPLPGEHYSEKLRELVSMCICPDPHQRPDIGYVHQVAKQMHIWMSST
compound,measurement,setting,value
COc1ccc(-c2ccc3c(N4CCOCC4)nc(N4C[C@@H](C)O[C@@H](C)C4)nc3n2)cc1CO [Ku-0063794],Activity,[1],72%
same,Activity,[2],90%
same,Activity,[3],87%
same,Activity,[4],92%
same,Activity,[5],74%
same,Activity,[6],104%
same,Activity,[7],101%
same,Activity,[8],89%
same,Activity,[9],98%
same,Activity,[10],64%
same,inhibition,MEF [11],Active
same,inhibition,[12],Active
same,Activity,MEF [13],47.3%
same,inhibition,mTORC2 (Homo sapiens),Active
